Bioassay records as filed in PubChem.
The list is not random: actives were taken first. Their share in the collection is about 2.5%.
MC4R antag cAMP: antagonists of human melanocortin 4 receptor (MC4R); inhibition, % at 6.5 µM; MC4R-expressing cells, MTII-stimulated cAMP, LANCE TR-FRET; hit rate 0.48% among 360,000; AID 540295; P32245;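 active means inhibition above its plate's cutoff, the mean of tested wells on that plate plus 3 SD, cut at about 29% in these data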;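 further: 0% = Melanotan II alone and 100% = Melanotan II plus saturating MCL0020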
Target sequence (P32245 whole entry, looked up): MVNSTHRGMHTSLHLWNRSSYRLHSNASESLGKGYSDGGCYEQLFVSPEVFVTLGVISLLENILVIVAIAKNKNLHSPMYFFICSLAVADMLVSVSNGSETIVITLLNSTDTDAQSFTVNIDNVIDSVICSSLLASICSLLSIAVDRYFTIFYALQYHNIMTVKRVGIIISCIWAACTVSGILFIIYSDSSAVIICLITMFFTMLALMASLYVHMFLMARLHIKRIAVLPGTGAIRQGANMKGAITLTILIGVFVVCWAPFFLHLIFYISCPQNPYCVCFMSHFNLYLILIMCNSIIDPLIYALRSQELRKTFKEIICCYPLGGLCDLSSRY
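Assay system: U2OS cells stably expressing human melanocortin 4 receptor (MC4R) / Dosing: 6.5 µM / Timing: compound 30 min, challenge 1 h, detection 1 h / Measured by: Eu-cAMP/anti-cAMP TR-FRET, emission 671 nm / Replicates: singlicate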
NTR1 agonist: agonists of human neurotensin receptor NTR1. NTR1-U2OS beta-arrestin-GFP spot imaging, agonist mode. P30989. activation, % at 20 µM. hit rate 0.17% among 330,000;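 active means activation at or above 40% of the spot to cytoplasm intensity ratio, with at least 20 cells analyzed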;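 further: 0% = DMSO without peptide and 100% = 100 nM NTR1 peptide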
PG9 binder: binds the HIV-1 gp120 antibody PG9. TR-FRET gp120-PG9 antibody binding. inhibition, % at 6.7 µM. hit rate 0.43% among 360,000. AID 624416; in the data active means inhibition above about 8.5%
NR1D1 modulator: modulates human Rev-erb alpha binding to DNA. P20393. Rev-erbα–FITC-DNA binding, fluorescence polarization, 90 min. activity, % at 10 µM. hit rate 0.79% among 370,000;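 active means activity above about 14%, limit read from the data; passing the limit was not always enough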;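 further: 0% = DMSO wells with 35 nM protein and 100% = DMSO wells with 750 nM protein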
MC4R ag barr: human MC4R agonism via beta-arrestin; U2OS MC4R beta-arrestin complementation, luminescence; percent of melanotan II response, DMSO zero; AID 540308; activation, % at 8.9 µM; hit rate 0.98% among 360,000;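 active means activation above a per-plate cutoff, the mean activation of sample wells on that plate plus 3 SD, cut at about 8% in these data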
MC4R barr ag: human MC4R beta-arrestin agonism confirmation. shares compounds with MC4R ag barr. hit rate 31% among 2,400. U2OS MC4R beta-arrestin recruitment, luminescence; scaled DMSO 0%, Melanotan II 100%. activation, % at 8.9 µM;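 active means mean activation across replicates above the hit cutoff set in the earlier primary screen, cut at about 8% in these data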
MOR-DOR barr ag: OPRM1-OPRD1 heterodimer agonism counter-screen | hit rate 5.8% among 2,400 | activation, % at 9.2 µM | AID 602194 | shares compounds with MC4R ag barr | U2OS PathHunter beta-arrestin, beta-gal luminescence; percent of deltorphin B response, DMSO zero;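 active means mean activation across replicates exceeds the hit threshold derived in the earlier primary screen, cut at about 18% in these data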;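 further: 100% = deltorphin B at 0.9 µM final and 0% = DMSO alone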
Starred values were filed as active, the others as inactive; . = no result given.

SMILES | MC4R antag cAMP | NTR1 agonist | PG9 binder | NR1D1 modulator | MC4R ag barr | MC4R barr ag | MOR-DOR barr ag
CN(C)c1ccc(/C=C(\C#N)C(=O)c2ccccc2)cc1 | 11 | . | -3 | 11 | 19* | -1 | 2
COc1ccc(C(=O)c2ccc(-c3ccc(OC)cc3)nc2)cc1 | 3 | -1 | -1 | 18 | -2 | . | .
Cc1ccsc1-c1nc(-c2ccccc2)c(-c2ccccc2)[nH]1 | 0 | 0 | -1 | 8 | 10* | 11* | 5
O=C(Oc1ccc(NC(=O)c2cc3c(cc2Br)OCO3)cc1)c1ccccc1 | 5 | 3 | -2 | 4 | 14* | 6 | 6
COc1cc2c(cc1NC(=O)Nc1cccc(C)c1)oc1ccccc12 | 6 | 7 | 0 | 10 | 11* | 2 | 2
Cc1ccc(OCc2nnc(NC(=O)Cc3cccs3)s2)cc1 | . | 4 | 0 | 3 | . | . | .
C/C(=N\NC(=O)COc1cccc2ccccc12)c1cccs1 | 0 | 6 | -1 | 2 | 17* | 17* | 6
COc1ccc(NC(=O)[C@@H]2CC=C[C@@H]3CCN(Cc4ccc(Cl)c(Cl)c4)C(=O)[C@@H]32)cc1 | 4 | 1 | 1 | 6 | 13* | 11* | 3
C#CCNC(=O)C[C@H]1C[C@@]2(C(=O)OC)C(=C[C@H](C(C)(C)C)O[C@@H]2C)N(Cc2ccco2)C1=O | . | . | . | 6 | . | . | .
CCOc1ccc(CN2CCN(Cc3[nH]c4ccccc4c3C)CC2CCO)cc1 (stereo not drawn) | 14 | 2 | -3 | 1 | 12* | 3 | 22*
CC(C)CC(N)c1csc(NC(=O)C(c2ccccc2)c2ccccc2)n1 (stereo not drawn) | -1 | . | 1 | -1 | 13* | 16* | 24*
Cc1ccc(-n2c(-c3nn(C)cc3Cl)n[nH]c2=S)cc1 | 3 | -2 | 1 | -3 | -2 | . | .
C=CCn1c(SCC(=O)O)nnc1-c1ccco1 | . | . | . | 0 | . | . | .
Cc1cccc(OCc2nnc(SCC(=O)Nc3sc(C)c(C)c3C#N)n2C)c1 | -2 | 0 | 2 | -5 | 17* | 2 | 6
CC(C)(C)C(=O)c1c(N)[nH]c(C(=O)c2ccccc2)c1-c1ccc([N+](=O)[O-])cc1 | . | . | -2 | 2 | . | . | .
CCOC(=O)c1c(C)n(CC)c2c1cc(O)c1ccccc12 | -1 | 1 | -7 | -5 | 4 | . | .
c1ccc(SCCOCCn2cncn2)cc1 | 7 | 1 | 1 | 0 | -1 | . | .
O=[N+]([O-])c1ccc(S(=O)(=O)Nc2ccc(-c3ccccc3)cc2)cc1 | 6 | . | -1 | 6 | 15* | 1 | 7
COc1cc(NC(=O)c2ccc(C)cc2C)ccc1NC(=O)c1cc2ccccc2o1 | 5 | 8 | 2 | -1 | 12* | 16* | 12
O=C(CSc1nnc(COc2ccccc2)n1-c1ccc(Cl)cc1)Nc1ccc2c(c1)OCCO2 | . | . | . | 2 | . | . | .
COc1cccc(C(=O)NCc2ccc(-c3nc4ccccc4s3)cc2)c1 | 0 | 4 | 0 | 6 | 30* | 2 | 4
C[C@H](O)[C@@H]1CN2CCc3c([nH]c4c(-c5ccc6c(c5)OCO6)cccc34)[C@@H]2C[C@@H]1N(C)C(=O)c1ccccc1F | . | . | . | 1 | . | . | .
COC(=O)[C@]12C[C@H](CC(=O)NCCCN3CCCC3=O)C(=O)N(Cc3ccc4c(c3)OCO4)C1=C[C@H](C(C)(C)C)O[C@@H]2C | . | . | 0 | -3 | . | . | .
CN1C(=O)C[C@@](C#N)(C(=O)NCc2ccc3c(c2)OCO3)[C@H]1c1ccccc1 | . | . | . | -2 | . | . | .
O[C@H](COc1ccc(OC(F)(F)F)cc1)CN1CCC(C(O)(c2ccccc2)c2ccccc2)CC1 | . | . | . | 4 | . | . | .
COc1cc(NC(=O)c2cc3c(=O)n(C)c4ccccc4c3n2C)cc(OC)c1OC | 3 | 1 | 0 | 1 | 31* | 1 | 7
Cc1ccc(NC(=S)NNC(=O)CSc2nc3sc4c(c3c(=O)n2-c2ccccc2)CCCC4)cc1 | . | . | . | -1 | . | . | .
C=CCNC(=O)Nc1ccc2c(c1)[C@@]1(CC(=O)N(CC(C)C)C1c1ccccc1)C(=O)N2C (stereo partly drawn) | . | . | . | 0 | . | . | .
COc1cc(NC(=O)c2cccc(F)c2)ccc1NC(=O)c1cc2ccccc2o1 | -5 | 5 | 1 | -15 | 12* | 5 | 9
